Measurements published in ChEMBL document CHEMBL1136075, “Synthesis of the novel liqustrazine derivatives and Their protective effect on injured vascular endothelial cell damaged by hydrogen peroxide” (2003).
Activity calls are given as the source filed them. No cut-off for these calls is given here.

Experiments:
HUVEC [1] = assay: Maximum stimulation of proliferation rate of human umbilical vascular endothelial cells (HUVECs) by the compound at a concentration of 0.6 mM; type: functional
How it was run: (§1)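 Cultured human umbilical vein endothelial cells (normal, uninjured) exposed to compound over 0.1–1.5 mmol L⁻¹; viability by MTT, absorbance at 570 nm. Proliferation rate P(%) = (A − A0)/A0, with A0 the vehicle-treated control wells. The maximum P over the concentrations tested is reported. Mean ± SEM, n=6 wells.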

HUVEC [2] = assay: Maximum stimulation of proliferation rate of human umbilical vascular endothelial cells (HUVECs) by the compound at a concentration of 1.5 mM; type: functional; how it was run: as §1
HUVEC [3] = assay: Maximum stimulation of proliferation rate of human umbilical vascular endothelial cells (HUVECs) by the compound at a concentration of 0.1 mM; type: functional; how it was run: as §1
HUVEC [4] = assay: Maximum stimulation of proliferation rate of human umbilical vascular endothelial cells (HUVECs) by the compound at a concentration of 0.1-1.5 mM; NA is not active; type: functional, cell-based; how it was run: as §1

SMILES | Pmax (HUVEC [3]) [%] | also measured
Cc1nc(C)c(COC(=O)c2ccccc2)nc1C | – | Pmax (HUVEC [1]): 37%
Cc1nc(C)c(COC(=O)c2ccccc2I)nc1C | – | Pmax (HUVEC [2]): 61.36%
COc1ccc(/C=C/C(=O)OCc2nc(C)c(C)nc2C)cc1 | 75.45 | –
COc1ccccc1C(=O)OCc1nc(C)c(C)nc1C | 71.95 | –
Cc1nc(C)c(COC(=O)c2cccc(Cl)c2)nc1C | 59.32 | –
Cc1nc(C)c(COC(=O)/C=C/c2ccccc2)nc1C | – | Pmax (HUVEC [1]): 77.32%
COc1ccc(C(=O)OCc2nc(C)c(C)nc2C)cc1OC | 52.95 | –
Cc1nc(C)c(COC(=O)C(C)(C)Oc2ccc(Cl)cc2)nc1C | 87.85 | –
Cc1nc(C)c(COC(=O)c2ccc(Br)cc2)nc1C | – | Pmax (HUVEC [4]): inactive
Cc1nc(C)c(COC(=O)c2ccc(Cl)cc2)nc1C | 82.55 | –
Cc1nc(C)c(COC(=O)c2ccco2)nc1C | – | Pmax (HUVEC [1]): 69.39%
COc1ccc(/C=C/C(=O)OCc2nc(C)c(C)nc2C)c(OC)c1 | 70.16 | –
Cc1nc(C)c(C)nc1C [LIGUSTRAZINE] | – | Pmax (HUVEC [1]): 20.66%
Cc1nc(C)c(COC(=O)c2cccnc2)nc1C | 88.57 | –
COc1ccc(C(=O)OCc2nc(C)c(C)nc2C)cc1 | 66.04 | –
COc1cc(C(=O)OCc2nc(C)c(C)nc2C)cc(OC)c1OC | 45.8 | –
Cc1nc(C)c(COC(=O)CCc2ccccc2)nc1C | 80.54 | –
COc1cc(/C=C/C(=O)OCc2nc(C)c(C)nc2C)ccc1O | 83.87 | –
CC(=O)Oc1ccccc1C(=O)OCc1nc(C)c(C)nc1C | 70.88 | –
Cc1nc(C)c(COC(=O)c2ccccc2Cl)nc1C | – | Pmax (HUVEC [1]): 32.1%
Cc1nc(C)c(CO)nc1C | – | Pmax (HUVEC [1]): 28.03%
Cc1nc(C)c(COC(=O)c2ccc(Br)cc2Br)nc1C | – | Pmax (HUVEC [4]): inactive
Cc1nc(C)c(COC(=O)Cc2ccccc2)nc1C | 76.11 | –
